From ChEMBL document CHEMBL2407075, “Sulphonamido-quinoxalines: search for anticancer agent” (Eur J Med Chem, 2013)

Key:
Format in all cases: functional
SF-539 [1] = assay: Growth inhibition of human SF539 cells after 48 hrs by sulforhodamine B assay; settings: SF-539, 48 h; for CC50: read-out: LC50 (the source's name)
Method in brief: (§1)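 Adherent cells in RPMI 1640 with 5% FBS and 2 mM L-glutamine were plated at 5000–40,000 cells/well and grown 24 h. Five concentrations (0.01–100 µM, DMSO stock) were added for 48 h at 37 °C. Cells were fixed with cold TCA (10% final) and stained with SRB, read at 515 nm. GI50 came from log concentration–growth curves against time-zero and control plates.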

SF-539 [2] = assay: Growth inhibition of human SF539 cells assessed as cell growth at 10^-5 M after 48 hrs by sulforhodamine B assay; settings: SF-539, 48 h, read-out: Activity
UO-31 = assay: Growth inhibition of human UO31 cells assessed as cell growth at 10^-8 M after 48 hrs by sulforhodamine B assay; settings: UO-31, 48 h, read-out: Activity
NCI-H23 = assay: Growth inhibition of human NCI-H23 cells assessed as cell growth at 10^-4 M after 48 hrs by sulforhodamine B assay; settings: NCI-H23, 48 h, read-out: Activity
SF-268 [3] = assay: Growth inhibition of human SF268 cells after 48 hrs by sulforhodamine B assay; settings: SF-268, 48 h; for CC50: read-out: LC50 (the source's name); method in brief: as §1
TK-10 = assay: Growth inhibition of human TK10 cells assessed as cell growth at 10^-7 M after 48 hrs by sulforhodamine B assay; settings: TK-10, 48 h, read-out: Activity
OVCAR-5 = assay: Growth inhibition of human OVCAR5 cells assessed as cell growth at 10^-4 M after 48 hrs by sulforhodamine B assay; settings: OVCAR-5, 48 h, read-out: Activity
NCI-H322M = assay: Growth inhibition of human NCI-H322M cells after 48 hrs by sulforhodamine B assay; settings: for CC50: read-out: LC50 (the source's name); method in brief: as §1
Malme-3M = assay: Growth inhibition of human MALME-3M cells assessed as cell growth at 10^-6 M after 48 hrs by sulforhodamine B assay; settings: read-out: Activity
HOP-62 = assay: Growth inhibition of human HOP62 cells assessed as cell growth at 10^-4 M after 48 hrs by sulforhodamine B assay; settings: HOP-62, 48 h, read-out: Activity
Method in brief: (§2)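 Five-dose screen at NCI. Cells in RPMI 1640 with 5% FBS and 2 mM L-glutamine, seeded at 5000–40,000 cells/well and grown 24 h at 37 °C, 5% CO2 before dosing, with time-zero plates TCA-fixed. Drug diluted from DMSO stock to 0.01, 0.1, 1, 10 and 100 µM final, 48 h. Cells fixed with cold TCA (10% final), stained with 0.4% SRB and read at 515 nm. Percent growth from Tz, control and test absorbances; GI50, TGI and LC50 from dose-response curves.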

DU-145 = assay: Growth inhibition of human DU145 cells after 48 hrs by sulforhodamine B assay; settings: DU-145, 48 h; for CC50: read-out: LC50 (the source's name); method in brief: as §1
T47D = assay: Growth inhibition of human T47D cells assessed as cell growth at 10^-6 M after 48 hrs by sulforhodamine B assay; settings: read-out: Activity
MCF7 = assay: Growth inhibition of human MCF7 cells assessed as cell growth at 10^-8 M after 48 hrs by sulforhodamine B assay; settings: MCF7, 48 h, read-out: Activity
NCI-H460 [4] = assay: Growth inhibition of human NCI-H460 cells assessed as cell growth at 10^-4 M after 48 hrs by sulforhodamine B assay; settings: NCI-H460, 48 h, read-out: Activity
RXF 393 = assay: Growth inhibition of human RXF393 cells assessed as cell growth at 10^-8 M after 48 hrs by sulforhodamine B assay; settings: RXF 393, 48 h, read-out: Activity
[5] = Growth inhibition of human EKVX cells after 48 hrs by sulforhodamine B assay; settings: for CC50: read-out: LC50 (the source's name); method in brief: as §1
HOP-92 = assay: Growth inhibition of human HOP92 cells assessed as cell growth at 10^-4 M after 48 hrs by sulforhodamine B assay; settings: HOP-92, 48 h, read-out: Activity; method in brief: as §2
MDA-MB-435 = assay: Growth inhibition of human MDA-MB-435 cells after 48 hrs by sulforhodamine B assay; settings: MDA-MB-435, 48 h, read-out: LC50 (the source's name); method in brief: as §1
[6] = Growth inhibition of human NCI-ADR-RES cells assessed as cell growth at 10^-4 M after 48 hrs by sulforhodamine B assay; settings: read-out: Activity
NCI-H460 [7] = assay: Growth inhibition of human NCI-H460 cells assessed as cell growth at 10^-5 M after 48 hrs by sulforhodamine B assay; settings: NCI-H460, 48 h, read-out: Activity
A549 = assay: Growth inhibition of human A549/ATCC cells assessed as cell growth at 10^-6 M after 48 hrs by sulforhodamine B assay; settings: A549, 48 h, read-out: Activity
Method in brief: (§3)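 Five-dose NCI-60 run (0.01, 0.1, 1, 10 and 100 µM, as 10-fold dilutions from a DMSO stock made at 400× the top final level). Cells were grown in RPMI 1640 with 5% FBS and 2 mM glutamine and plated for 24 h. They were then exposed for 48 h at 37 °C and 5% CO2. TCA fixation was followed by SRB staining with A515 read-out. Percent growth was taken relative to time-zero and control plates.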

SN12C = assay: Growth inhibition of human SN12C cells assessed as cell growth at 10^-8 M after 48 hrs by sulforhodamine B assay; settings: read-out: Activity
SNB-19 = assay: Growth inhibition of human SNB19 cells assessed as cell growth at 10^-7 M after 48 hrs by sulforhodamine B assay; settings: SNB-19, 48 h, read-out: Activity
HCT-116 = assay: Growth inhibition of human HCT116 cells assessed as cell growth at 10^-8 M after 48 hrs by sulforhodamine B assay; settings: HCT-116, 48 h, read-out: Activity; method in brief: as §2
A498 = assay: Growth inhibition of human A498 cells assessed as cell growth at 10^-6 M after 48 hrs by sulforhodamine B assay; settings: A498, 48 h, read-out: Activity; method in brief: as §3
M14 = assay: Growth inhibition of human M14 cells assessed as cell growth at 10^-4 M after 48 hrs by sulforhodamine B assay; settings: M14, 48 h, read-out: Activity
[8] = Growth inhibition of human NCI-ADR-RES cells assessed as cell growth at 10^-8 M after 48 hrs by sulforhodamine B assay; settings: read-out: Activity
NCI-H522 [9] = assay: Growth inhibition of human NCI-H522 cells assessed as cell growth at 10^-7 M after 48 hrs by sulforhodamine B assay; settings: NCI-H522, 48 h, read-out: Activity
SF-268 [10] = assay: Growth inhibition of human SF268 cells assessed as cell growth at 10^-4 M after 48 hrs by sulforhodamine B assay; settings: SF-268, 48 h, read-out: Activity
NCI-H522 [11] = assay: Growth inhibition of human NCI-H522 cells assessed as cell growth at 10^-4 M after 48 hrs by sulforhodamine B assay; settings: NCI-H522, 48 h, read-out: Activity
SK-OV-3 = assay: Growth inhibition of human SKOV3 cells assessed as cell growth at 10^-4 M after 48 hrs by sulforhodamine B assay; settings: SK-OV-3, 48 h, read-out: Activity

For `O=S(=O)(Nc1ccccn1)c1ccc2nc(-c3ccccc3)c(-c3ccccc3)nc2c1`, the TGI (SF-539 [1]) was > 100 µM, the CC50 (SF-539 [1]) was > 100 µM and the growth at 10 µM (SF-539 [2]) was 7%. The growth at 0.01 µM (UO-31) was 88%, the growth at 100 µM (NCI-H23) was 42% and the TGI (SF-268 [3]) was > 100 µM. For the same compound, the CC50 (SF-268 [3]) was > 100 µM, the growth at 0.1 µM (TK-10) was 99% and the growth at 100 µM (OVCAR-5) was 99%. The TGI (NCI-H322M) was > 100 µM, the CC50 (NCI-H322M) was > 100 µM and the growth at 1 µM (Malme-3M) was 115%. For the same compound, the growth at 100 µM (HOP-62) was 39%, the TGI (DU-145) was > 100 µM and the CC50 (DU-145) was > 100 µM. For the same compound, the growth at 1 µM (T47D) was 54%, the growth at 0.01 µM (MCF7) was 95% and the growth at 100 µM (NCI-H460 [4]) was 65%. For the same compound, the growth at 0.01 µM (RXF 393) was 105%, the GI50 [5] was 2.69 µM and the TGI [5] was > 100 µM. The CC50 [5] was > 100 µM, the growth at 100 µM (HOP-92) was 1% and the CC50 (MDA-MB-435) was > 100 µM. For the same compound, the growth at 100 µM [6] was 58%, the growth at 10 µM (NCI-H460 [7]) was 1% and the growth at 1 µM (A549) was 96%. For the same compound, the growth at 0.01 µM (SN12C) was 95%, the growth at 0.1 µM (SNB-19) was 93% and the growth at 0.01 µM (HCT-116) was 97%. For the same compound, the growth at 1 µM (A498) was 66%, the growth at 100 µM (M14) was 69% and the growth at 0.01 µM [8] was 101%. For the same compound, the growth at 0.1 µM (NCI-H522 [9]) was 88%, the growth at 100 µM (SF-268 [10]) was 64% and the growth at 100 µM (NCI-H522 [11]) was 31%. The growth at 100 µM (SK-OV-3) was 37%.
For `O=S(=O)(Nc1ccc(Cl)cc1)c1ccc2nc(-c3ccccc3)c(-c3ccccc3)nc2c1`, the TGI (SF-539 [1]) was > 100 µM, the CC50 (SF-539 [1]) was > 100 µM and the growth at 10 µM (SF-539 [2]) was 5%. For the same compound, the growth at 0.01 µM (UO-31) was 87%, the growth at 100 µM (NCI-H23) was 72% and the TGI (SF-268 [3]) was > 100 µM. For the same compound, the CC50 (SF-268 [3]) was > 100 µM, the growth at 0.1 µM (TK-10) was 99% and the growth at 100 µM (OVCAR-5) was 90%. The TGI (NCI-H322M) was > 100 µM, the CC50 (NCI-H322M) was > 100 µM and the growth at 1 µM (Malme-3M) was 103%. The growth at 100 µM (HOP-62) was 44%, the TGI (DU-145) was > 100 µM and the CC50 (DU-145) was > 100 µM. It also gave a growth at 1 µM (T47D) of 69%, a growth at 0.01 µM (MCF7) of 95% and a growth at 100 µM (NCI-H460 [4]) of 68%. The growth at 0.01 µM (RXF 393) was 97%, the CC50 [5] was > 100 µM and the growth at 100 µM (HOP-92) was 32%. For the same compound, the CC50 (MDA-MB-435) was > 100 µM, the growth at 100 µM [6] was 69% and the growth at 10 µM (NCI-H460 [7]) was -18%. It also gave a growth at 1 µM (A549) of 87%, a growth at 0.01 µM (SN12C) of 95% and a growth at 0.1 µM (SNB-19) of 96%. The growth at 0.01 µM (HCT-116) was 96%, the growth at 1 µM (A498) was 65% and the growth at 100 µM (M14) was 77%. For the same compound, the growth at 0.01 µM [8] was 99%, the growth at 0.1 µM (NCI-H522 [9]) was 90% and the growth at 100 µM (SF-268 [10]) was 76%. It also gave a growth at 100 µM (NCI-H522 [11]) of 67% and a growth at 100 µM (SK-OV-3) of 65%.
